Measured values reported in ChEMBL document CHEMBL3271935, “Synthesis and biological activity of some broad-spectrum N-acylphenyglycine cephalosporins” (1977).
In brackets after ≈: the same amount, converted by molar mass.

Assays:
Klebsiella aerogenes = experiment: Antibacterial activity against Enterobacter aerogenes ATCC 13048 assessed as growth inhibition by two-fold agar dilution method; type: functional
In short: (§1)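 MIC (μg/mL) by twofold agar dilution on Trypticase soy agar buffered to pH 6.0.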

Klebsiella pneumoniae = experiment: Antibacterial activity against Klebsiella pneumoniae 4200 assessed as growth inhibition by two-fold agar dilution method; type: functional; in short: as §1
Escherichia coli [1] = experiment: Antibacterial activity against Escherichia coli 12140 assessed as growth inhibition by two-fold agar dilution method; type: functional; in short: as §1
Escherichia coli [2] = experiment: Antibacterial activity against Escherichia coli 12140 infected in sc dosed mouse administered at 1 to 5 hrs measured for 3 days; type: functional; settings: Escherichia coli, 12140, sc; read-out: PD50
In short: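 Mice infected intraperitoneally with about 2×10^3 organisms per mouse of E. coli 12140 culture diluted in 5% hog gastric mucin, giving uniformly lethal infection. Fourfold dilutions given subcutaneously in equally divided portions at 1 and 5 h postinfection, five groups per compound. Survivors observed 3 days. PD50 is total dose (mg/kg) protecting 50%, calculated by Litchfield–Wilcoxon method.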

Morganella morganii = experiment: Antibacterial activity against indole positive Proteus morganii 179 assessed as growth inhibition by two-fold agar dilution method; type: functional; in short: as §1
Pseudomonas aeruginosa [3] = experiment: Antibacterial activity against Pseudomonas aeruginosa HH 63 assessed as growth inhibition by two-fold agar dilution method; type: functional; in short: as §1
Salmonella paratyphi = experiment: Antibacterial activity against Salmonella paratyphi ATCC 12176 assessed as growth inhibition by two-fold agar dilution method; type: functional, Salmonella enterica subsp. enterica serovar Paratyphi A; settings: Salmonella enterica
In short: (§2)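 Twofold agar dilution on Trypticase soy agar buffered to pH 6.0. MIC reported in μg/mL.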

Staphylococcus aureus = experiment: Antibacterial activity against penicillin G resistant Staphylococcus aureus HH 127 assessed as growth inhibition by two-fold agar dilution method; type: functional; in short: as §2
Pseudomonas aeruginosa [4] = experiment: Antibacterial activity against Pseudomonas aeruginosa 647 assessed as growth inhibition; type: functional
In short: (§3)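 Broth MIC by the standard microtiter technique in unbuffered Mueller-Hinton broth.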

Pseudomonas aeruginosa [5] = experiment: Antibacterial activity against Pseudomonas aeruginosa 1504 assessed as growth inhibition; type: functional; in short: as §3
Pseudomonas aeruginosa [6] = experiment: Antibacterial activity against Pseudomonas aeruginosa 1042 assessed as growth inhibition; type: functional; in short: as §3
Pseudomonas aeruginosa [7] = experiment: Antibacterial activity against Pseudomonas aeruginosa 1063 assessed as growth inhibition; type: functional; in short: as §3
Pseudomonas aeruginosa [8] = experiment: Antibacterial activity against Pseudomonas aeruginosa 219 assessed as growth inhibition; type: functional; in short: as §3
Pseudomonas aeruginosa [9] = experiment: Antibacterial activity against Pseudomonas aeruginosa 1106 assessed as growth inhibition; type: functional; in short: as §3
Pseudomonas aeruginosa [10] = experiment: Antibacterial activity against Pseudomonas aeruginosa 1062 assessed as growth inhibition; type: functional; in short: as §3
Pseudomonas aeruginosa [11] = experiment: Antibacterial activity against Pseudomonas aeruginosa 864 assessed as growth inhibition; type: functional; in short: as §3

Compound | MIC (Klebsiella aerogenes) [µg/mL] | MIC (Klebsiella pneumoniae) [µg/mL] | MIC (Escherichia coli [1]) [µg/mL] | ED50 (Escherichia coli [2]) [mg/kg] | MIC (Morganella morganii) [µg/mL] | MIC (Pseudomonas aeruginosa [3]) [µg/mL] | MIC (Salmonella paratyphi) [µg/mL] | MIC (Staphylococcus aureus) [µg/mL] | MIC (Pseudomonas aeruginosa [4]) [µg/mL] | MIC (Pseudomonas aeruginosa [5]) [µg/mL] | MIC (Pseudomonas aeruginosa [6]) [µg/mL] | MIC (Pseudomonas aeruginosa [7]) [µg/mL] | MIC (Pseudomonas aeruginosa [8]) [µg/mL] | MIC (Pseudomonas aeruginosa [9]) [µg/mL] | MIC (Pseudomonas aeruginosa [10]) [µg/mL] | MIC (Pseudomonas aeruginosa [11]) [µg/mL]
CC(=O)OCC1=C(C(=O)[O-])N2C(=O)[C@@H](NC(=O)C(NC(=O)CCCC(=O)[O-])c3ccccc3)[C@H]2SC1.[Na+].[Na+] (stereo not given in full) | 100 | 25 | 50 | 100 | > 200 | > 200 | 25 | 6.3 |  |  |  |  |  |  |  | 
CC(=O)OCC1=C(C(=O)O)N2C(=O)[C@@H](NC(=O)C(NC(=O)CSCC(=O)O)c3ccccc3)[C@H]2SC1 (stereo not given in full) | 25 (≈ 46.5 µM) | 6.3 (≈ 11.7 µM) | 12.5 (≈ 23.3 µM) | 64 | 12.5 (≈ 23.3 µM) | > 200 | 6.3 (≈ 11.7 µM) | 3.1 (≈ 5.77 µM) |  |  |  |  |  |  |  | 
CC(=O)OCC1=C(C(=O)[O-])N2C(=O)[C@@H](NC(=O)C(NC(=O)COCC(=O)[O-])c3ccccc3)[C@H]2SC1.[Na+].[Na+] (stereo not given in full) | 12.5 | 3.1 | 6.3 | 21.5 | 12.5 | > 200 | 12.5 | 3.1 |  |  |  |  |  |  |  | 
CC(=O)OCC1=C(C(=O)[O-])N2C(=O)[C@@H](NC(=O)C(NC(=O)C3CCC(C(=O)[O-])O3)c3ccccc3)[C@H]2SC1.[Na+].[Na+] (stereo not given in full) | 25 | 6.3 | 12.5 | 140 | 50 | 200 | 12.5 | 6.3 |  |  |  |  |  |  |  | 
Cn1nnnc1SCC1=C(C(=O)[O-])N2C(=O)[C@@H](NC(=O)C(NC(=O)CCCC(=O)[O-])c3ccccc3)[C@H]2SC1.[Na+].[Na+] (stereo not given in full) | 25 | 6.3 | 12.5 | 100 | 12.5 | > 200 | 6.3 | 3.1 | > 500 | > 500 | > 500 | > 500 | > 500 | > 500 | > 500 | > 500
Cn1nnnc1SCC1=C(C(=O)[O-])N2C(=O)[C@@H](NC(=O)C(NC(=O)CSCC(=O)[O-])c3ccccc3)[C@H]2SC1.[Na+].[Na+] (stereo not given in full) | 3.1 | 3.1 | 6.3 | 50 | 1.6 | > 200 | 3.1 | 3.1 | > 500 | 500 | > 500 | > 500 | 500 | > 500 | 500 | > 500
Cn1nnnc1SCC1=C(C(=O)[O-])N2C(=O)[C@@H](NC(=O)C(NC(=O)COCC(=O)[O-])c3ccccc3)[C@H]2SC1.[Na+].[Na+] (stereo not given in full) | 3.1 | 0.8 | 1.6 | 8.7 | 0.4 | 200 | 1.6 | 3.1 | 125 | 125 | 250 | 500 | 125 | 500 | 250 | 500
Cn1nnnc1SCC1=C(C(=O)O)N2C(=O)[C@@H](NC(=O)C(N)c3ccccc3)[C@H]2SC1 (stereo not given in full) | 1.6 (≈ 3.47 µM) | 1.6 (≈ 3.47 µM) | 3.1 (≈ 6.72 µM) | 1.4 | 6.3 (≈ 13.7 µM) | > 200 | 1.6 (≈ 3.47 µM) | 3.1 (≈ 6.72 µM) |  |  |  |  |  |  |  | 
CC(=O)OCC1=C(C(=O)[O-])N2C(=O)[C@@H](NC(=O)C(NC(=O)[C@H]3C[C@H]3C(=O)[O-])c3ccccc3)[C@H]2SC1.[Na+].[Na+] (mixture of isomers) | 12.5 | 3.1 | 12.5 | 25 | 12.5 | > 200 | 6.3 | 6.3 |  |  |  |  |  |  |  | 
CC(=O)OCC1=C(C(=O)[O-])N2C(=O)[C@@H](NC(=O)C(NC(=O)C3CO3)c3ccccc3)[C@H]2SC1.[Na+] (mixture of isomers) | 25 | 12.5 | 25 | 100 | 25 | > 200 | 12.5 | 1.6 |  |  |  |  |  |  |  | 
Cn1nnnc1SCC1=C(C(=O)[O-])N2C(=O)[C@@H](NC(=O)C(NC(=O)[C@H]3C[C@H]3C(=O)[O-])c3ccccc3)[C@H]2SC1.[Na+].[Na+] (mixture of isomers) | 6.3 | 3.1 | 6.3 | 25 | 6.3 | 200 | 3.1 | 6.3 | 125 | 125 | 250 | 500 | 125 | > 500 | 250 | 500
Cn1nnnc1SCC1=C(C(=O)[O-])N2C(=O)[C@@H](NC(=O)C(NC(=O)C3OC3C(=O)[O-])c3ccccc3)[C@H]2SC1.[Na+].[Na+] (mixture of isomers) | 1.6 | 0.8 | 0.8 | 7 | 0.4 | 50 | 1.6 | 6.3 | 63 | 63 | 63 | 500 | 125 | 500 | 63 | 500
Cn1nnnc1SCC1=C(C(=O)[O-])N2C(=O)[C@@H](NC(=O)[C@H](NC(=O)[C@H]3O[C@@H]3C(=O)[O-])c3ccccc3)[C@H]2SC1.[Na+].[Na+] (mixture of isomers) | 25 | 12.5 | 25 | 150 | 25 | > 200 | 12.5 | 1.6 |  |  |  |  |  |  |  | 
CC(=O)OCC1=C(C(=O)[O-])N2C(=O)[C@@H](NC(=O)C(NC(=O)C3OC3C(=O)[O-])c3ccccc3)[C@H]2SC1.[Na+].[Na+] (single isomer, unassigned; diastereomer 1) | 3.1 | 0.8 | 1.6 | 12.5 | 3.1 | 100 | 1.6 | 6.3 |  |  |  |  |  |  |  | 
CC(=O)OCC1=C(C(=O)[O-])N2C(=O)[C@@H](NC(=O)C(NC(=O)[C@@H]3O[C@@H]3C(=O)[O-])c3ccccc3)[C@H]2SC1.[Na+].[Na+] (single isomer, unassigned; diastereomer 2) | 25 | 6.3 | 12.5 | 72 | 200 | > 200 | 6.3 | 12.5 |  |  |  |  |  |  |  | 
CC(=O)OCC1=C(C(=O)O)N2C(=O)[C@@H](NC(=O)[C@H](N)c3ccccc3)[C@H]2SC1 [CEPHALOGLYCIN] | 50 (≈ 123 µM) | 3.1 (≈ 7.65 µM) | 3.1 (≈ 7.65 µM) |  | > 200 | > 200 | 3.1 (≈ 7.65 µM) | 3.1 (≈ 7.65 µM) |  |  |  |  |  |  |  | 
CC(=O)OCC1=C(C(=O)O)N2C(=O)[C@@H](NC(=O)Cc3cccs3)[C@H]2SC1 [CEPHALOTHIN] | 12.5 (≈ 31.5 µM) | 1.6 (≈ 4.04 µM) | 3.1 (≈ 7.82 µM) | 50 | > 200 | > 200 | 0.8 (≈ 2.02 µM) | 0.2 (≈ 0.504 µM) |  |  |  |  |  |  |  | 
